APP 5'UTR act: activators of APP 5'UTR luciferase reporter, primary screen, SH-SY5Y cells; SH-SY5Y APP 5'UTR luciferase reporter, luminescence; zero percent = DMSO vehicle wells; AID 1276, 2008; hit rate 1% among 190,000; activation, % at 2 µM;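 active means activation above a set limit, based on mean plus 3 SD of controls, cut at about 140% in these data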
STAT1 inh: STAT1 signaling inhibitors, primary screen, cell-based, HTS, luciferase reporter; NIH 3T3 STAT1-luciferase reporter, IFN-gamma, luminescence; inhibition, % at 5.5 µM; hit rate 0.35% among 200,000;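 active means inhibition above a set limit, the mean inhibition across all tested compounds plus 3 SD, cut at about 34% in these data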
NF-kB neuron act: activators of NF-kB expression in neurons, primary screen, cell-based, HTS; human neuronal cells, NF-kB reporter expression; hits give high values; fold change at 12.5 µM; hit rate 1.6% among 190,000; in the data active means fold change above about 3.3
STAT3 act: IL-6 driven STAT3 reporter potentiators, primary screen, U3A cells, luciferase, luminescence, MLSCN library; IL-6 STAT3-luciferase reporter; 100% = signal with IL-6 EC80 alone; activation (% of control), % at 5.6 µM; hit rate 0.91% among 190,000; AID 871, 2007;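 active means activation above the screen-wide mean of compound activation plus 3 SD, cut at about 130% in these data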
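Material: STAT3-luciferase reporter U3A cells; Probe or stimulus: IL-6 (33 ng/mL); Incubation: compound pre-incubation 1 h before IL-6, then 6 h stimulation at 37 °C; Technique: luminescence from STAT3-driven luciferase reporter; Evaluation: % activation versus median of IL-6-stimulated wells; Controls: IL-6-only high control.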
STAT3 blocker: IL-6 driven STAT3 reporter inhibitors, primary screen, U3A cells, luciferase, luminescence, MLSCN library; IL-6 STAT3-luciferase reporter; host cell line lacks STAT1; inhibition, % at 5.5 µM; hit rate 0.89% among 190,000; AID 862, 2007;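 active means inhibition above the mean inhibition across all screened compounds plus 3 SD, cut at about 44% in these data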
STAT1 activator: STAT1 signaling activators, primary screen, cell-based, HTS, luciferase reporter | NIH 3T3 STAT1-luciferase reporter, IFN-gamma, luminescence; 100% = IFN-gamma alone, no compound | activation (% of control), % at 5.5 µM | hit rate 2.6% among 200,000 | AID 932, 2007;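 active means activation above the screen-wide mean activation plus 3 SD, cut at about 130% in these data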
Of the large screens only hits and unclear results are named; the others gave an inactive call. The list is not random: actives were taken first. Their share in the collection is about 4.9%.

CC(=O)c1c(C)[nH]c(C(=O)OCc2ccccc2)c1C	STAT1 activator 141.6
COc1ccc(-n2ncc3c(N4CCN(Cc5ccccc5)CC4)ncnc32)cc1	none
Cc1ccc(C(=O)CCNc2ccccc2)o1	STAT1 activator 140
Cn1nc(CC(=O)N2CCN(c3ccccc3)CC2)c2ccccc2c1=O	none
OCC1(CCOc2ccccc2)CCN(C2Cc3ccccc3C2)CC1	none
Nc1c(C(=O)NCC2CCCO2)sc2nc3c(c(-c4ccco4)c12)CC/C3=C\c1ccco1 (configuration not stated)	none
COc1cccc(CNc2ncc(Br)cc2Br)c1O	none
CCCCCCn1c(SCCCC)nc2c1c(=O)[nH]c(=O)n2C	none
Cc1nc2ccc(NC(=O)c3cccnc3)cc2s1	none
Oc1csc(Cc2nc(-c3ccc(-c4ccccc4)cc3)cs2)n1	none
c1cc2c(cc1C1=NNC(=NC3CC3)SC1)OCCO2	STAT1 inh 93.6, STAT3 blocker 108.3
Cc1csc(NC(=O)c2cc3c(s2)-c2ccccc2OC3)n1	STAT1 activator 138.6
COc1cc2c(cc1NC(=O)COC(=O)C(CCSC)NC(=O)c1ccccc1Cl)oc1ccccc12 (configuration not stated)	none
C=CCOc1c(Cl)cc(CNc2ccc(N(C)C)cc2)cc1OC	STAT1 activator 136.9
O=C(CC1(O)C(=O)N(C/C=C/c2ccccc2)c2ccccc21)c1ccccn1 (configuration not stated)	NF-kB neuron act 3.8
COc1cc2[nH]c(=S)nc(NC3CCCC3)c2cc1OC	none
COc1ccccc1/C=C/C(=O)N1CCC(c2ccccc2)C1 (configuration not stated)	STAT1 activator 134.2
Cc1ccc(OCC(=O)NC(=S)Nc2ccc(Br)cn2)cc1C	none
COc1cc(C#N)c(NC(=S)N2CCOCC2)cc1OC	none
c1ccn(-c2ccc(-c3ccn[nH]3)cc2)c1	STAT1 activator 143
CC1(C)Cc2c(sc(NC(=O)c3ccc(Br)o3)c2C#N)CO1	STAT1 activator 133
Cn1/c(=N/N=C/c2ccc(N3CCOCC3)cc2)sc2ccccc21	STAT1 activator 129.0
CCCOC(=O)c1ccc(NC(=O)c2ccoc2C)cc1	NF-kB neuron act 3.46, STAT1 activator 140.9
O=C(/C(C=Nc1cc2c(oc1=O)CCCC2=O)=C(\O)c1ccccc1)c1ccccc1	STAT1 activator 149.3
O=C(Cn1c(O)c(/C=C2\C=Nc3ccccc32)sc1=O)N1CCOCC1	STAT3 act 134
CCc1ccc(/C=C/C(=O)C2C(=O)c3ccccc3C2=O)cc1	STAT1 inh 39, STAT3 blocker 52
C=CCOC(=O)/C(=C\c1ccccc1)NC(=O)c1ccc(C)cc1	STAT1 activator 132.3
CCOc1ccc(C(=O)NC(=S)Nc2ccccc2N2CCOCC2)cc1Br	none
CCn1c(O)c(/C=C2\C=Nc3ccccc32)sc1=Nc1ccccc1	none
CCOc1ccc(-c2n[nH]c(C(=O)NN)c2C)cc1	STAT1 activator 129
CCOc1cc(NC(=O)c2cccs2)c(OCC)cc1NC(=O)CCC(=O)NCC1CCCO1 (configuration not stated)	none
CC(C)N=c1scc(-c2ccco2)n1/N=C/c1ccc(O)c(O)c1	NF-kB neuron act 9.6
Nc1ccc2oc(-c3cccc(Br)c3)nc2c1	STAT1 activator 146
c1ccc(CNc2nc(-c3cccnc3)cs2)cc1	none
NC(=O)c1cc2ccccc2o/c1=N/NC(=O)c1cccs1	STAT1 activator 134
COc1cccc(NC(=O)/C=C/c2ccco2)c1	NF-kB neuron act 3.7
O=C(CSc1ccccc1)Nc1nccs1	none
Cc1ccc(-n2nc3ccc(NC(=O)c4ccc5c(c4)OCO5)cc3n2)cc1	none
CSc1ccc(-c2nnn(Cc3ccccn3)n2)cc1	STAT1 activator 140
CC(C)Oc1ccc(Cc2cnc(=S)[nH]c2N)cc1	none

Screens as filed in PubChem BioAssay.
